Reference: ChEMBL document CHEMBL4665829, “Synthesis, Structure-Activity Relationship, and Antimalarial Efficacy of 6-Chloro-2-arylvinylquinolines” (J Med Chem, 2020)
Activity calls are given as the source filed them. The rule behind the calls is not given here.

Assays:
Plasmodium falciparum [1] = assay: Antiplasmodial activity against chloroquine-resistant Plasmodium falciparum Dd2 infected in human erythrocytes assessed as reduction in microbial growth after 72 hrs by SYBR green I staining based fluorescence assay; assay type: functional, organism-based; settings: Dd2, Erythrocyte
In short: (§1)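 SYBR Green I assay: twofold serial dilutions on P. falciparum cultures at 1% parasitemia, 1% hematocrit, 37 °C, 5% CO₂, 72 h, max 0.1% DMSO. DMSO and CQ as growth and inhibition controls. Plates frozen at −80 °C, thawed, lysed in Tris/saponin/EDTA/Triton buffer with 0.01% SYBR Green I, 1 h dark at room temperature. Fluorescence read at 485 ex/530 em. EC50 by nonlinear dose–response fit.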

Plasmodium falciparum [2] = assay: Antiplasmodial activity against chloroquine-sensitive Plasmodium falciparum 3D7 infected in human erythrocytes assessed as reduction in microbial growth after 72 hrs by SYBR green I staining based fluorescence assay; assay type: functional, organism-based; settings: for Activity: Erythrocyte; for EC50: 3D7, Erythrocyte; in short: as §1
[3] = Resistant index, ratio of EC50 for antiplasmodial activity against chloroquine-resistant Plasmodium falciparum Dd2 to antiplasmodial activity against chloroquine-sensitive Plasmodium falciparum 3D7; assay type: functional

Structure (SMILES) | EC50 (Plasmodium falciparum [1]) [nM] | other results
Clc1ccc2nc(/C=C/C=C/c3ccccc3)cc(NCCCCN3CCOCC3)c2c1 | 143 | –
COc1ccc2nc(/C=C/c3ccco3)cc(NCCN(C)C)c2c1 | 88.7 | –
COc1ccc2nc(/C=C/c3ccccc3)cc(NCCN(C)C)c2c1 | 41.2 | Activity (Plasmodium falciparum [2]): Active; Ratio EC50 [3]: > 1.3
Fc1cnccc1/C=C/c1cc(NCCCCN2CCOCC2)c2cc(Cl)ccc2n1 | 79.6 | –
CN(C)CCNc1cc(/C=C/c2ccc(F)cc2)nc2ccc(F)cc12 | 30.9 | –
Fc1ccc(/C=C/c2cc(NCCCCN3CCOCC3)c3cc(Cl)ccc3n2)nc1 | 73.1 | –
CN(C)CCNc1cc(/C=C/c2ccc([N+](=O)[O-])cc2)nc2ccccc12 | 47.9 | –
CN(C)CCCCNc1cc(/C=C/c2ccccc2)nc2ccc(Cl)cc12 | 68 | –
Cc1cc(NCCCCN(C)C)c2cc(Cl)ccc2n1 | 1240 | –
COc1ccc2nc(/C=C/c3cccc([N+](=O)[O-])c3)cc(NCCN(C)C)c2c1 | 49.5 | –
FC(F)(F)c1cccc(/C=C/c2cc(NCCCCN3CCOCC3)c3cc(Cl)ccc3n2)c1 | 33.9 | –
COc1ccc2nc(C)cc(NCCN(C)C)c2c1 | 5520 | –
Fc1cccnc1/C=C/c1cc(NCCCCN2CCOCC2)c2cc(Cl)ccc2n1 | 197 | Activity (Plasmodium falciparum [2]): Active
COc1ccc2nc(CCc3ccncc3)cc(NCCN(C)C)c2c1 | 709 | –
CN(C)CCNc1cc(/C=C/c2cccs2)nc2ccc(F)cc12 | 111 | –
FC(F)(F)Oc1ccc(/C=C/c2cc(NCCCCN3CCOCC3)c3cc(Cl)ccc3n2)cc1 | 56.6 | –
Fc1ccc(/C=C/c2cc(N3CCCC3)c3cc(Cl)ccc3n2)cc1 | 428 | –
CN(C)CCCCNc1cc(/C=C/c2ccc(F)cc2)nc2ccc(Cl)cc12 | 51.2 | –
N#Cc1ccc(/C=C/c2cc(N3CCOCC3)c3cc(Cl)ccc3n2)cc1 | 1010 | –
CN(C)CCNc1cc(/C=C/c2ccc(F)cc2)nc2ccccc12 | 25.5 | –
CN(C)CCNc1cc(/C=C/c2ccccc2)nc2ccccc12 | 80.7 | –

Structure (SMILES) | EC50 (Plasmodium falciparum [1]) [nM] | other results
Clc1ccc2nc(/C=C/c3ccncc3)cc(Nc3ccc(N4CCCCC4)cc3)c2c1 | 793 | EC50 (Plasmodium falciparum [2]): 155 nM
COc1ccc2nc(/C=C/c3ccc(F)cc3)cc(NCCN(C)C)c2c1 | 32.9 | –
COc1ccc(/C=C/c2cc(NCCN(C)C)c3cc(F)ccc3n2)cc1OC | 41.1 | –
Clc1ccc2nc(/C=C/c3ccncc3)cc(N3CCN(c4ccccn4)CC3)c2c1 | 2570 | EC50 (Plasmodium falciparum [2]): 155 nM
CN1CCN(CCCCNc2cc(/C=C/c3ccc(F)cc3)nc3ccc(Cl)cc23)CC1 | 43 | –
COc1ccc(/C=C/c2cc(NCCN(C)C)c3cc(OC)ccc3n2)cc1 | 43.6 | –
COc1ccc(/C=C/c2cc(NCCN(C)C)c3cc(F)ccc3n2)cc1 | 37.8 | –
FC(F)(F)c1ccccc1/C=C/c1cc(NCCCCN2CCOCC2)c2cc(Cl)ccc2n1 | 104 | –
CN(C)CCNc1cc(/C=C/c2cccnc2)nc2ccc(Cl)cc12 | 33.6 | –
Fc1ccc(/C=C/c2cc(NCCCCN3CCOCC3)c3cc(Cl)ccc3n2)c(F)c1 | 72.6 | –
FC(F)(F)c1cc(/C=C/c2cc(NCCCCN3CCOCC3)c3cc(Cl)ccc3n2)cc(C(F)(F)F)c1 | 108 | –
CN1CCN(CCCCNc2cc(/C=C/c3ccccc3)nc3ccc(Cl)cc23)CC1 | 58.9 | –
CN(C)CCNc1cc(/C=C/c2ccccc2)nc2ccc(Cl)cc12 | 22.4 | –
CN(C)CCNc1cc(/C=C/c2ccc(N(C)C)cc2)nc2ccc(Cl)cc12 | 88.3 | Ratio EC50 [3]: > 1.3
CN(C)CCNc1cc(/C=C/c2ccco2)nc2ccc(Cl)cc12 | 37 | –
CN(C)CCCCNc1cc(/C=C/c2ccc([N+](=O)[O-])cc2)nc2ccc(Cl)cc12 | 52.5 | –
COc1ccc2nc(/C=C/c3cc(NCCN(C)C)c4cc(Cl)ccc4n3)ccc2c1 | 281 | Ratio EC50 [3]: > 1.3
CN(C)CCNc1cc(/C=C/c2ccc([N+](=O)[O-])cc2)nc2ccc(Cl)cc12 | 28.7 | –
Fc1cc(/C=C/c2cc(NCCCCN3CCOCC3)c3cc(Cl)ccc3n2)cc(F)c1F | 130 | –
COc1ccc2nc(/C=C/c3ccncc3)cc(NCCN(C)C)c2c1 | 38.8 | –
Clc1ccc2nc(-c3ccccc3)cc(NCCCCN3CCOCC3)c2c1 | 423 | –

Structure (SMILES) | EC50 (Plasmodium falciparum [1]) [nM] | other results
COc1ccc(/C=C/c2cc(NCCN(C)C)c3cc(Cl)ccc3n2)cc1 | 34.8 | –
Fc1ccc(/C=C/c2cc(NCCCN3CCOCC3)c3cc(Cl)ccc3n2)cc1 | 40.8 | –
CN(C)CCNc1cc(/C=C/c2ccccc2)nc2ccc(F)cc12 | 21 | –
CN(C)CCNc1cc(/C=C/c2ccc([N+](=O)[O-])cc2)nc2ccc(F)cc12 | 30.9 | –
Clc1ccc2nc(/C=C/c3ccncc3)cc(NCCN3CCOCC3)c2c1 | 137 | –
Fc1ccc(/C=C/c2cc(Nc3ccc(N4CCCCC4)cc3)c3cc(Cl)ccc3n2)cc1 | 667 | EC50 (Plasmodium falciparum [2]): 155 nM
Fc1ccc(/C=C/c2cc(N3CCC(N4CCCCC4)CC3)c3cc(Cl)ccc3n2)cc1 | 487 | EC50 (Plasmodium falciparum [2]): 155 nM
Fc1ccc(/C=C/c2cc(NCCN3CCCC3)c3cc(Cl)ccc3n2)cc1 | 92.3 | –
Fc1ccc(/C=C/C=C/c2cc(NCCCCN3CCOCC3)c3cc(Cl)ccc3n2)cc1 | 96.5 | –
CN(C)CCNc1cc(CCc2ccncc2)nc2ccc(Cl)cc12 | 259 | –
CN1CCN(CCNc2cc(/C=C/c3ccncc3)nc3ccc(Cl)cc23)CC1 | 53.3 | –
CN(C)CCNc1cc(/C=C/c2cccs2)nc2ccc(Cl)cc12 | 29.7 | –
COc1cc(/C=C/c2cc(NCCN(C)C)c3cc(Cl)ccc3n2)cc(OC)c1OC | 44.4 | –
CN(C)CCNc1cc(/C=C/c2ccco2)nc2ccc(F)cc12 | 82.6 | –
Cc1cc(NCCN(C)C)c2cc(Cl)ccc2n1 | 732 | –
COc1cc(/C=C/c2cc(NCCN(C)C)c3cc(F)ccc3n2)cc(OC)c1OC | 38.6 | –
Clc1ccc2nc(/C=C/c3ccncc3)cc(N3CCCC3)c2c1 | 1180 | –
Fc1cc(F)cc(/C=C/c2cc(NCCCCN3CCOCC3)c3cc(Cl)ccc3n2)c1 | 185 | –
Clc1ccc2nc(/C=C/c3ccncc3)cc(N3CCOCC3)c2c1 | 3590 | –
CN(C)CCNc1cc(/C=C/c2cccc3ccccc23)nc2ccc(Cl)cc12 | 373 | Ratio EC50 [3]: > 1.3
Clc1ccc2nc(/C=C/c3ccccc3)cc(NCCN3CCCC3)c2c1 | 107 | –

Structure (SMILES) | EC50 (Plasmodium falciparum [1]) [nM] | other results
CN(C)CCNc1cc(/C=C/c2ccccn2)nc2ccc(Cl)cc12 | 67.5 | –
COc1ccc2nc(/C=C/c3ccccc3[N+](=O)[O-])cc(NCCN(C)C)c2c1 | 56.3 | –
COc1ccc2nc(/C=C/c3ccccn3)cc(NCCN(C)C)c2c1 | 1030 | –
CN(C)CCNc1cc(/C=C/C2CCCCC2)nc2ccc(Cl)cc12 | 394 | Ratio EC50 [3]: > 1.3
Fc1cc(F)c(F)c(/C=C/c2cc(NCCCCN3CCOCC3)c3cc(Cl)ccc3n2)c1 | 588 | Activity (Plasmodium falciparum [2]): Active
Fc1ccc(/C=C/c2cc(N3CCN(c4ccccn4)CC3)c3cc(Cl)ccc3n2)cc1 | 3300 | EC50 (Plasmodium falciparum [2]): 155 nM
CN(C)CCNc1cc(/C=C/c2ccncc2)nc2ccc(F)cc12 | 36.1 | –
FC(F)(F)c1ccc(/C=C/c2cc(NCCCN3CCOCC3)c3cc(Cl)ccc3n2)cc1 | 84.8 | –
CN(C)CCNc1cc(/C=C/c2cncnc2)nc2ccc(Cl)cc12 | 155 | Ratio EC50 [3]: > 1.3
COc1ccc2nc(/C=C/c3cccnc3)cc(NCCN(C)C)c2c1 | 71 | –
Clc1ccc2nc(-c3ccncc3)cc(NCCCCN3CCOCC3)c2c1 | 796 | –
COc1ccc2nc(/C=C/c3ccc([N+](=O)[O-])cc3)cc(NCCN(C)C)c2c1 | 28.6 | –
Clc1ccc2nc(/C=C/c3ccncc3)cc(NCCN3CCCC3)c2c1 | 67.7 | –
Fc1cc(F)c(/C=C/c2cc(NCCCCN3CCOCC3)c3cc(Cl)ccc3n2)cc1F | 197 | Activity (Plasmodium falciparum [2]): Active
CN(C)CCNc1cc(/C=C/c2cc3ccccc3[nH]2)nc2ccc(Cl)cc12 | 95.9 | Ratio EC50 [3]: > 1.3
CN(C)CCNc1cc(/C=C/c2nccs2)nc2ccc(Cl)cc12 | 240 | –
Fc1ccc(/C=C/c2cc(N3CCOCC3)c3cc(Cl)ccc3n2)cc1 | 6750 | –
Fc1ccc(/C=C/c2cc(NCCCCN3CCOCC3)c3cc(Cl)ccc3n2)cn1 | 54.6 | Activity (Plasmodium falciparum [2]): Active
COc1ccc(/C=C/c2cc(NCCN(C)C)c3cc(Cl)ccc3n2)cc1OC | 38.9 | –
COc1ccc2nc(/C=C/c3cccs3)cc(NCCN(C)C)c2c1 | 80 | –
